Experimental data reported in ChEMBL document CHEMBL1154686, “Pyrazoline bearing benzimidazoles: search for anticancer agent” (2010).

Key:
Format in all cases: functional
[1] = tested on: M14; assay: Growth inhibition of human M14 cells after 48 hrs by SRB assay; conditions: M14, 48 h
Procedure, shortened: (§1)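 NCI-60 panel protocol with adherent lines. Cells were seeded at 5,000–40,000 cells/well, depending on doubling time, and pre-incubated 24 h at 37 °C, 5% CO₂. Time-zero plates were TCA-fixed at drug addition. Drugs were dissolved in DMSO and exposed for 48 h. Cells were fixed with cold TCA (final 10%) for 60 min at 4 °C, stained with 0.4% SRB in 1% acetic acid for 10 min, solubilized with 10 mM trizma base, and read at A515.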

[2] = tested on: OVCAR-3; assay: Growth inhibition of human OVCAR-3 cells after 48 hrs by SRB assay; conditions: OVCAR-3, 48 h; procedure, shortened: as §1
[3] = tested on: HCT-15; assay: Growth inhibition of human HCT15 cells after 48 hrs by SRB assay; conditions: HCT-15, 48 h; procedure, shortened: as §1
[4] = tested on: MDA-MB-468; assay: Growth inhibition of human MDA-MB-468 cells after 48 hrs by SRB assay; conditions: MDA-MB-468, 48 h; procedure, shortened: as §1
[5] = tested on: EKVX; assay: Growth inhibition of human EKVX cells after 48 hrs by SRB assay; procedure, shortened: as §1
[6] = tested on: LOX IMVI; assay: Growth inhibition of human LOXIMVI cells after 48 hrs by SRB assay; procedure, shortened: as §1
[7] = tested on: IGROV-1; assay: Growth inhibition of human IGROV1 cells after 48 hrs by SRB assay; conditions: IGROV-1, 48 h; procedure, shortened: as §1
[8] = tested on: T47D; assay: Growth inhibition of human T47D cells after 48 hrs by SRB assay
Procedure, shortened: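 NCI 60-cell panel, five-dose format: cells plated at 5,000–40,000/well by doubling time, preincubated 24 h at 37 °C, 5% CO2; time-zero plates TCA-fixed. Compound dissolved in DMSO, five concentrations (0.01, 0.1, 1, 10, 100 µM) plus control, 48 h. Cells fixed with cold TCA, stained with 0.4% SRB in 1% acetic acid, bound dye solubilized in 10 mM trizma base, absorbance at 515 nm. GI50 taken from [(Ti–Tz)/(C–Tz)]×100 = 50.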

[9] = read-out: LC50 (the source's name)

**Q.** Which GI50 [1] does the source give for `COc1ccc(C2CC(c3nc4ccccc4[nH]3)=NN2c2ccccc2)cc1OC` (centres undefined) here?
**A.** 16.1 µM

**Q.** What about the TGI [1] of the same compound?
**A.** > 100 µM

**Q.** And the CC50 [1, 9]?
**A.** > 100 µM

**Q.** What about the GI50 [2] of the same compound?
**A.** 4.17 µM

**Q.** And the TGI [2]?
**A.** 18.9 µM

**Q.** And the CC50 [2, 9]?
**A.** 62.2 µM

**Q.** And the GI50 [3]?
**A.** 4.1 µM

**Q.** And the TGI [3]?
**A.** 20.5 µM

**Q.** And the CC50 [3, 9]?
**A.** 70.9 µM

**Q.** And the GI50 [4]?
**A.** 5.25 µM

**Q.** What about the TGI [4] of the same compound?
**A.** 21.2 µM

**Q.** What about the CC50 [4, 9] of the same compound?
**A.** 64.9 µM

**Q.** What about the GI50 [5] of the same compound?
**A.** 9.83 µM

**Q.** And the TGI [5]?
**A.** > 100 µM

**Q.** And the CC50 [5, 9]?
**A.** > 100 µM

**Q.** And the GI50 [6]?
**A.** 5.1 µM

**Q.** And the TGI [6]?
**A.** 21.7 µM

**Q.** What about the CC50 [6, 9] of the same compound?
**A.** 62.9 µM

**Q.** What about the GI50 [7] of the same compound?
**A.** 0.92 µM

**Q.** And the TGI [7]?
**A.** 19.1 µM

**Q.** And the CC50 [7, 9]?
**A.** > 100 µM

**Q.** What about the GI50 [8] of the same compound?
**A.** 3.09 µM

**Q.** What about the TGI [8] of the same compound?
**A.** 51.1 µM

**Q.** And the CC50 [8, 9]?
**A.** > 100 µM
